ChEMBL document CHEMBL6078712, “Triterpenoid phthalimides as selective anti-cancer agents targeting mitochondrial apoptosis” (Eur J Med Chem, 2025)
The source made the active and inactive calls. The rule behind the calls is not given here.

Key:
U2OS = assay: Cytotoxicity against human U2OS cells assessed as inhibition of cell growth incubated for 72 hrs by MTS assay; format: functional, cell-based
Method in brief: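 MTS assay on eight human cancer lines and two non-tumour fibroblast lines. IC50 is the concentration that inhibits cell growth by 50 %. SD typically up to 15 % of the mean.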

[1] = Plasma protein binding in human assessed as fraction bound at 10 uM incubated for 4 hrs by rapid equilibrium dialysis based RF-MS analysis; format: ADME, cell-free; settings: read-out: PPB (converted)
Method in brief: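 Human plasma stability, plasma protein binding and liver microsome stability, each run in triplicate. Error deviations below 10 %.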

CCRF-CEM [2] = assay: Induction of apoptosis in human CCRF-CEM cells assessed as necrotic cells at 1 times IC50 incubated for 24 hrs by Annexin V-FITC and PI staining based flow cytometric analysis (reference value: 0.4 %); format: functional
Method in brief: (§1)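 Washed in Ca2+-containing binding buffer, then stained 15 min at room temperature in the dark with Annexin V-FITC and propidium iodide (PI at half the kit-recommended level). Read at once by flow cytometry with a 488 nm laser, ≥10,000 cells. Debris excluded; quadrants viable, early apoptotic, late apoptotic/necrotic, necrotic. Three independent experiments.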

CCRF-CEM [3] = assay: Induction of apoptosis in human CCRF-CEM cells assessed as viable cells at 5 times IC50 incubated for 24 hrs by Annexin V-FITC and PI staining based flow cytometric analysis (reference value: 97.4 %); format: functional; method in brief: as §1
CCRF-CEM [4] = assay: Induction of apoptosis in human CCRF-CEM cells assessed as late apoptotic cells at 5 times IC50 incubated for 24 hrs by Annexin V-FITC and PI staining based flow cytometric analysis (reference value: 0.4 %); format: functional; method in brief: as §1
Mitochondrial membrane = assay: Induction of mitochondrial membrane potential depolarization in human CCRF-CEM cells assessed as fold increase in fluorescence intensity at 5 times IC50 incubated for 24 hrs by JC-1 staining based flow cytometry; format: cell membranes
CCRF-CEM [5] = assay: Inhibition of DNA synthesis in human CCRF-CEM cells at 1 times IC50 incubated for 24 hrs by BrdU incorporation based flow cytometry; format: functional
Method in brief: (§2)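 Fixed in ice-cold 70 % ethanol, DNA denatured in 2 M HCl for 30 min, neutralised with borax. Stained with anti-BrdU plus FITC secondary, then PI/RNase A for 1 h. Flow cytometry; % BrdU-positive cells.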

CCRF-CEM [6] = assay: Inhibition of DNA synthesis in human CCRF-CEM cells at 5 times IC50 incubated for 24 hrs by BrdU incorporation based flow cytometry; format: functional; method in brief: as §2
CCRF-CEM [7] = assay: Induction of cell cycle arrest in human CCRF-CEM cells assessed as downregulation of AKT phosphorylation at 5 times IC50 incubated for 24 hrs by Western blotting analysis; format: functional, cell-based
Method in brief: (§3)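 30 µg protein per lane on SDS-PAGE, transferred to nitrocellulose, blocked in 5 % BSA/TBS-Tween. Primary antibodies overnight at 4 °C (Akt, P-Akt Ser473, STAT-3, caspase-3, PARP, cyclin D, cyclin A, Bcl-xL, Bak, Bid, Bim), then HRP secondary and ECL detection. GAPDH as loading control.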

CCRF-CEM [8] = assay: Induction of cell cycle arrest in human CCRF-CEM cells assessed as downregulation of Cyclin A expression at 5 times IC50 incubated for 24 hrs by Western blotting analysis; format: functional, cell-based; method in brief: as §3
CCRF-CEM [9] = assay: Induction of apoptosis in human CCRF-CEM cells assessed as upregulation of BIM expression at 1 to 5 times IC50 incubated for 24 hrs by Western blotting analysis; format: functional, cell-based; method in brief: as §3

**Q.** Which IC50 (U2OS) does the source give for `CC(=O)O[C@H]1CC[C@]2(C)[C@H]3CC[C@@H]4[C@H]5[C@H](c6cc7c(c(-c8ccccc8)c6)C(=O)N(c6cc[nH]n6)C7=O)CC[C@]5(C(=O)O)CC[C@@]4(C)[C@]3(C)CC[C@H]2C1(C)C` here?
**A.** 13.8 µM

**Q.** And the fraction unbound at 4 h, 10 µM [1]?
**A.** 0.121

**Q.** And the Activity (CCRF-CEM [2])?
**A.** 0%

**Q.** What about the Activity (CCRF-CEM [3]) of the same molecule?
**A.** 86.5%

**Q.** What about the Activity (CCRF-CEM [4]) of the same molecule?
**A.** 5.5%

**Q.** And the fold change (FC) (Mitochondrial membrane)?
**A.** > 20

**Q.** What about the “inhibition (INH)” value (CCRF-CEM [5]) of the same molecule?
**A.** 23.6%

**Q.** What about the “inhibition (INH)” value (CCRF-CEM [6]) of the same molecule?
**A.** 9.9%

**Q.** And the Activity (CCRF-CEM [7])?
**A.** Active

**Q.** And the Activity (CCRF-CEM [8])?
**A.** Active

**Q.** And the Activity (CCRF-CEM [9])?
**A.** Active
